The values that follow come from ChEMBL document CHEMBL4616723, “Discovery of Antibacterials That Inhibit Bacterial RNA Polymerase Interactions with Sigma Factors” (J Med Chem, 2020).

The test system of data set [1] is Streptococcus pneumoniae. Put plainly: Antibacterial activity against Streptococcus pneumoniae ATCC 49619 assessed as reduction in pneumolysin release at 0.25 to 0.5 times MIC incubated for 16 to 20 hrs by Western blot analysis. Type of data set: functional, organism-based. A digest of the protocol:
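Overnight static culture in brain–heart infusion broth, with or without serially diluted compound; rifampicin and ceftriaxone controls at twofold dilutions from 2 to 0.002 μg/mL; untreated control. […] Western blot probed with rabbit polyclonal anti-pneumolysin (1:1000) and HRP anti-rabbit secondary, ECL chemiluminescence; band intensity normalized to untreated control.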
In general terms: In western blotting, separated proteins are transferred to a membrane and probed.

Data set [2] has as its system Staphylococcus epidermidis. Put plainly: Antibacterial activity against Staphylococcus epidermidis ATCC 12228 after 20 hrs by CLSI based-broth microdilution method. Format: functional. To be noted: ATCC 12228, 20 h. In general terms: Broth dilution looks for growth in wells or tubes with falling amounts of substance.
The subject of the next data set is Streptococcus pyogenes. Put plainly: Antibacterial activity against Streptococcus pyogenes ATCC 19615 after 20 hrs by CLSI based-broth microdilution method. Type of data set: functional. To be noted: ATCC 19615, 20 h.
A further data set concerns Enterococcus faecalis. The data set can be described thus: Antibacterial activity against Enterococcus faecalis ATCC 19433 after 20 hrs by CLSI based-broth microdilution method. Format: functional. The settings on record: ATCC 19433, 20 h.
The test system of data set [3] is Streptococcus pneumoniae. The data set can be described thus: Antibacterial activity against Streptococcus pneumoniae ATCC 49619 after 20 hrs by CLSI based-broth microdilution method. Type of data set: functional. To be noted: ATCC 49619, 20 h.
Data set [4] relates to Staphylococcus aureus. Put plainly: Antibacterial activity against Staphylococcus aureus ATCC 29213 after 20 hrs by CLSI based-broth microdilution method. Type of data set: functional. To be noted: ATCC 29213, 20 h.
Data set [5] relates to Staphylococcus saprophyticus. The data set can be described thus: Antibacterial activity against Staphylococcus saprophyticus ATCC 15305 after 20 hrs by CLSI based-broth microdilution method. Format: functional. The settings on record: subsp. saprophyticus ATCC 15305, 20 h.
The test system of data set [6] is Streptococcus agalactiae. The data set can be described thus: Antibacterial activity against Streptococcus agalactiae ATCC 12386 after 20 hrs by CLSI based-broth microdilution method. The settings on record: ATCC 12386, 20 h. Type of data set: functional.
The subject of data set [7] is Staphylococcus aureus. Put plainly: Antibacterial activity against Staphylococcus aureus ATCC 25923 after 20 hrs by CLSI based-broth microdilution method. Type of data set: functional. The settings on record: ATCC 25923, 20 h.
A further data set concerns Escherichia coli. The data set can be described thus: Antibacterial activity against Escherichia coli ATCC 25922 after 20 hrs by CLSI based-broth microdilution method. Type of data set: functional. To be noted: ATCC 25922, 20 h.
For another data set, the system named is Pseudomonas aeruginosa. Put plainly: Antibacterial activity against Pseudomonas aeruginosa ATCC 27853 after 20 hrs by CLSI based-broth microdilution method. Format: functional. To be noted: ATCC 27853, 20 h.
A further data set deals with Acinetobacter baumannii. The data set can be described thus: Antibacterial activity against Acinetobacter baumannii ATCC 19606 after 20 hrs by CLSI based-broth microdilution method. Type of data set: functional. The settings on record: ATCC 19606 = CIP 70.34 = JCM 6841, 20 h.
The subject of data set [8] is Streptococcus pneumoniae. The data set can be described thus: Antibacterial activity against Streptococcus pneumoniae ATCC 49619 after 16 to 20 hrs by CLSI based-broth microdilution method. Format: functional.
The next data set deals with Enterobacter cloacae. The data set can be described thus: Antibacterial activity against Enterobacter cloacae ATCC 13047 after 20 hrs by CLSI based-broth microdilution method. Format: functional. To be noted: subsp. cloacae ATCC 13047, 20 h.
In a further data set the test system is Klebsiella pneumoniae. Put plainly: Antibacterial activity against Klebsiella pneumoniae ATCC 700603 after 20 hrs by CLSI based-broth microdilution method. Type of data set: functional. To be noted: ATCC 700603, 20 h.
Data set [9] concerns Staphylococcus aureus. Put plainly: Effect on total DNA level in Staphylococcus aureus ATCC 29213 at 1/4 to 1/8 times MIC by fluorimetric method. Type of data set: functional, organism-based.
Data set [10] concerns Staphylococcus aureus. The data set can be described thus: Bactericidal activity against Staphylococcus aureus ATCC 25923 assessed as decrease in CFU count at 16 times MIC measured over 6 hrs by time kill assay. Format: functional, organism-based.
Data set [11] relates to Streptococcus pneumoniae. The data set can be described thus: Bacteriostatic activity against Streptococcus pneumoniae ATCC 49619 at 1 times MIC measured over 6 hrs by time kill assay. Type of data set: functional, organism-based.
The nature of data set [12]: Inhibition of Escherichia coli RNAP/sigma-70 protein-protein interaction assessed as reduction in RNA synthesis preincubated for 10 mins followed by sigma-70/DNA template/AGU/ApU/alpha [32P]GTP addition and measured after 10 mins by phosphorimaging analysis.
In data set [13] the test system is Staphylococcus aureus. Put plainly: Effect on total protein level in Staphylococcus aureus ATCC 29213 at 1/4 to 1/8 times MIC. Format: functional, organism-based.
Data set [14] relates to Streptococcus agalactiae. Put plainly: Bactericidal activity against Streptococcus agalactiae ATCC 12386 assessed as decrease in CFU count at 16 times MIC measured over 6 hrs by time kill assay. Type of data set: functional, organism-based.
Data set [15] relates to Staphylococcus aureus. The data set can be described thus: Effect on total RNA level in Staphylococcus aureus ATCC 29213 at 1/4 to 1/8 times MIC by fluorimetric method. Format: functional.
Data set [16] relates to Streptococcus pneumoniae. Put plainly: Bactericidal activity against Streptococcus pneumoniae ATCC 49619 at 4 to 16 times MIC measured over 6 hrs by time kill assay. Format: functional, organism-based.
For data set [17], the system named is Bacillus subtilis. Put plainly: Inhibition of RNAP subunit beta' interaction with sigma factor A assessed as RNAP delocalization from nucleoid at 0.5 times MIC incubated for 15 mins by confocal microscopy.
A further data set has as its system HepG2. Put plainly: Cytotoxicity against human HepG2 cells after 48 to 72 hrs by MTT assay. Format: cell-based. Background: Tetrazolium dyes change colour on reduction, which living cells bring about.
For data set [18], the system named is Staphylococcus aureus. The data set can be described thus: Bacteriostatic activity against Staphylococcus aureus ATCC 25923 at 16 times MIC measured over 6 hrs by time kill assay. Type of data set: functional, organism-based.
In data set [19] the test system is Bacillus subtilis. Put plainly: Inhibition of RNAP subunit beta' interaction with sigma factor A assessed as diffusion of RNAP into cytosolic region at 1 to 2 times MIC incubated for 15 mins by confocal microscopy.
A short description of data set [20]: Therapeutic index, ratio of CC50 for human HepG2 cells to MIC for Streptococcus pneumoniae ATCC 49619. Type of data set: toxicity. To be noted: read-out: TI.
Data set [21] concerns Streptococcus pneumoniae. Put plainly: Antibacterial activity against Streptococcus pneumoniae ATCC 49619 assessed as reduction in bacterial ATP production at 0.25 to 16 times MIC measured up to 6 hrs by BacTiter-Glo assay. Format: functional, organism-based. An outline of the steps: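 Log-phase S. pneumoniae, about 1.5 × 10^6 CFU/mL in BHI containing compound at several concentrations, untreated control included; grown at 37 °C, 200 rpm, 5% CO2; samples taken at 0, 2, 4 and 6 h; ATP measured by BacTiter-Glo luminescence; triplicate.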

Data set [22] relates to Streptococcus pneumoniae. Put plainly: Bacteriostatic activity against Streptococcus pneumoniae ATCC 49619 assessed as decrease in bacterial growth at 4 to 16 times MIC measured over 6 hrs by time kill assay relative to control. Format: functional.
Data set [23] relates to Streptococcus agalactiae. Put plainly: Bacteriostatic activity against Streptococcus agalactiae ATCC 12386 at 16 times MIC measured over 6 hrs by time kill assay. Type of data set: functional, organism-based.
For another data set, the system named is A549. The data set can be described thus: Cytotoxicity against human A549 cells after 48 to 72 hrs by MTT assay. Format: cell-based.
Data set [24] can be described thus: Therapeutic index, ratio of CC50 for human A549 cells to MIC for Streptococcus pneumoniae ATCC 49619. To be noted: read-out: TI. Format: toxicity.

In brackets after ≈: the same amount, converted by molar mass. Activity calls are given as the source filed them. The calls are words filed in the database; no cut-off is given here.

By MIC is commonly meant the least concentration at which growth counts as inhibited. Lower therefore signals a more susceptible organism. Usually IC50 stands for the concentration that inhibits the measured activity by half. The term CC50 denotes the concentration giving 50% cytotoxicity.

Turning to `CO/N=C(\C(=O)N[C@@H]1C(=O)N2C(C(=O)O)=C(CSc3nc(=O)c(O)nn3C)CS[C@H]12)c1csc(N)n1`, in the data set with Streptococcus pneumoniae [1], the outcome was inactive.
`CO[C@H]1/C=C/O[C@@]2(C)Oc3c(C)c(O)c4c(O)c(c(/C=N/N5CCN(C)CC5)c(O)c4c3C2=O)NC(=O)/C(C)=C\C=C\[C@H](C)[C@H](O)[C@@H](C)[C@@H](O)[C@@H](C)[C@H](OC(C)=O)[C@@H]1C` [RIFAMPIN]: the MIC in [2] came to 0.03 µg/mL (≈ 0.0365 µM); with Streptococcus pyogenes, 0.03 µg/mL (≈ 0.0365 µM); against Enterococcus faecalis it was 4 µg/mL (≈ 4.86 µM); in the data set on Streptococcus pneumoniae [3], 0.0625 µg/mL (≈ 0.0759 µM); with Staphylococcus aureus [4], 0.03 µg/mL (≈ 0.0365 µM); in data set [5], 0.03 µg/mL (≈ 0.0365 µM). The MIC in the data set with Streptococcus agalactiae [6] was 0.03 µg/mL (≈ 0.0365 µM); against Staphylococcus aureus [7], 0.01 µg/mL (≈ 0.0122 µM). The outcome in the data set on Streptococcus pneumoniae [1] was Active.
Consider `Nc1cccc(Sc2ccc(C(=O)c3ccccc3C(=O)O)cc2[N+](=O)[O-])c1`, for which the MIC against Escherichia coli was > 256 µg/mL; in the data set on Pseudomonas aeruginosa, > 256 µg/mL; in the data set with Acinetobacter baumannii, > 256 µg/mL; with Streptococcus pneumoniae [8], 64 µg/mL (≈ 162 µM); in the data set with Enterobacter cloacae, > 256 µg/mL; against Klebsiella pneumoniae, > 256 µg/mL.
In the case of `O=C(O)c1ccc(Cl)cc1NCc1ccc(Sc2ccc(Cl)c(Cl)c2)c([N+](=O)[O-])c1`, the outcome in the data set with Staphylococcus aureus [9], in the data set on Staphylococcus aureus [10], in the data set on Streptococcus agalactiae [14] and in the data set on Streptococcus pneumoniae [16] was inactive. The outcome in the data set with Streptococcus pneumoniae [11], with Staphylococcus aureus [13], in the data set on Staphylococcus aureus [15], with Staphylococcus aureus [18], with Streptococcus pneumoniae [1] and in the data set with Streptococcus pneumoniae [21] was Active. Besides, in the data set on Streptococcus agalactiae [23], the result was Active. The MIC in the data set on Escherichia coli is > 256 µg/mL; in [2], 2 µg/mL (≈ 4.13 µM); with Streptococcus pyogenes, 1 µg/mL (≈ 2.07 µM); against Enterococcus faecalis, 4 µg/mL (≈ 8.27 µM); against Pseudomonas aeruginosa, > 256 µg/mL; in the data set on Acinetobacter baumannii, > 256 µg/mL. Further, the MIC was 4 µg/mL (≈ 8.27 µM) in the data set with Staphylococcus aureus [4]; 2 µg/mL (≈ 4.13 µM) in data set [5]; > 256 µg/mL against Enterobacter cloacae; > 256 µg/mL with Klebsiella pneumoniae; 2 µg/mL (≈ 4.13 µM) against Streptococcus agalactiae [6]; 4 µg/mL (≈ 8.27 µM) against Staphylococcus aureus [7]. In addition, in data set [12], the IC50 came out at 6.8 µM. Also, the inhibition result in the data set on Bacillus subtilis [17] and in the data set with Bacillus subtilis [19] was “Active” in each case. Further, the results for the CC50 in the data set on HepG2 and in the data set with A549 were 74.4 µM and 75.7 µM, respectively. Also, the selectivity ratio is 36 in data set [20] and 37 in data set [24]. In the data set on Streptococcus pneumoniae [22], the “log(activity)” value is reported as 2.
